Results reported in paper PMC3806060 (Journal of medicinal chemistry, 2013).
Entries after “also recorded” stand apart in the source; their conditions may differ. Read-outs that look alike come from different tables or passages of the source. Each block holds one compound with its values, some of them ahead of it.

Experiments:
[1] = test system: H146 small-cell lung cancer cell line; test: Cell growth inhibition assay; format: cell-based, Human; conditions: for Cellular activity in H146: at 1 μM; for Times less potent than compound 5 in H146 cell growth inhibition: versus 5; for Times less potent than compound 28 in H146 cell growth inhibition: versus 28
Bcl-2 [2] = biological target: T1, Bcl-2 (Homo sapiens, UniProt P10415); conditions: read-out: Ki, binding to Bcl-2; cited from earlier work
T1 sequence (P10415 whole entry): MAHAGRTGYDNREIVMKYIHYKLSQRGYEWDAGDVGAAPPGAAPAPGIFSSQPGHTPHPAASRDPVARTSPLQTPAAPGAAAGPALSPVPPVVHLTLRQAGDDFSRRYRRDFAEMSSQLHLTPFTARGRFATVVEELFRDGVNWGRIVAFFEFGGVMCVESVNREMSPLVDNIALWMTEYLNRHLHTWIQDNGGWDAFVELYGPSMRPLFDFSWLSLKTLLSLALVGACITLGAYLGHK

Bcl-xL = Bcl-xL (Homo sapiens, UniProt Q07817); conditions: read-out: Ki, binding to Bcl-xL; cited from earlier work
Bcl-xL, sequence (Q07817 whole entry): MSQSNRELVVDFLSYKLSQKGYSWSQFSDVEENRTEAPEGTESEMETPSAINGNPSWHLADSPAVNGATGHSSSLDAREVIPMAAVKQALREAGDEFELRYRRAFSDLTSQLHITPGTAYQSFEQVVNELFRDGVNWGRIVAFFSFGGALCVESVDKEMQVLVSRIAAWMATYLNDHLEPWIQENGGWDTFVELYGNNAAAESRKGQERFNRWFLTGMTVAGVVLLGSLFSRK

[3] = cited from earlier work
Bcl-2 [4] = biological target: T1, Bcl-2; test: FP based competitive binding assay, Bcl-2; conditions: versus 4
Mcl-1 = Mcl-1 (Homo sapiens, UniProt Q07820); test: FP based competitive binding assay, Mcl-1; conditions: at concentrations as high as 2 μM
Mcl-1, sequence (Q07820 whole entry): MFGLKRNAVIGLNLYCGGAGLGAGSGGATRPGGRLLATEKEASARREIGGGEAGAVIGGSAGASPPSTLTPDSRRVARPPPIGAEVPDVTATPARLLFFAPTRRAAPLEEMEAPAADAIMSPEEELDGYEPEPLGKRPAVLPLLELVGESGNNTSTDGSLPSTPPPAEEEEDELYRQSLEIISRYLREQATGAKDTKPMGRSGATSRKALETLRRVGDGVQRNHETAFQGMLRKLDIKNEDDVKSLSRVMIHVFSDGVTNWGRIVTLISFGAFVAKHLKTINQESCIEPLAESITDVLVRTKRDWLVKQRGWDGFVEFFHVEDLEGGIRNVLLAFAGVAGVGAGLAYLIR

H146 xenograft tumors = test: Western blot of H146 xenograft tumor tissue for cleavage of PARP and caspase-3; format: in vivo, SCID mice; conditions: single dose 15 mg/kg i.v., 3 and 6 h time points
Outline: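 SCID mice carried subcutaneous H146 xenografts (5 × 10^6 cells with Matrigel) of approximately 100 mm3. They received a single 15 mg/kg i.v. dose of test compound or vehicle. Tumors were harvested at 3, 6 or 24 h, and western blot measured total and cleaved PARP and caspase-3.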

[5] = test system: H146 small-cell lung cancer xenograft; test: Antitumor efficacy in the H146 xenograft tumor model; format: in vivo, SCID mice; conditions: for Antitumor activity / Tumor regression: daily, 5 days a week for 2 weeks
Outline: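 Subcutaneous dorsal xenografts in SCID mice: 5 × 10^6 H146 cells with Matrigel, one tumor per mouse. At 100–150 mm3 (mean 126 mm3), animals randomized into groups of 8. Vehicle or test compound given i.v. at 15 mg/kg, daily, 5 days/week for 2 weeks. Tumor size and body weight measured 3×/week during and 2×/week after dosing. Data are mean tumor volume ± SEM; two-way ANOVA and unpaired two-tailed t test, P < 0.05.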

[6] = test system: small-cell lung cancer cell lines; format: cell-based, Human; conditions: for IC50: Homo sapiens
Outline: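 H146, H1963, H187 and H1417 small-cell lung cancer lines were maintained in RPMI-1640 with 10% FBS. Cells were exposed to various concentrations of test compound for 4 days. WST-8 was added for a further 1–2 h and absorbance read at 450 nm. IC50 was calculated against untreated cells, with at least three independent experiments per line.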

Compound: CN(C)CC[C@H](CSc1ccccc1)Nc1ccc(S(=O)(=O)Nc2ccc(N3CCN(c4cccc(-c5c(C(=O)O)nn(C)c5-c5ccc(Cl)cc5)c4)CC3)cc2)cc1[N+](=O)[O-] [Compound 25, (R)-5-(4-Chlorophenyl)-4-(3-(4-(4-(4-(4-(dimethylamino)-1-(phenylthio)butan-2-ylamino)-3-nitrophenylsulfonamido)phenyl)piperazin-1-yl)phenyl)-1-methyl-1H-pyrazole-3-carboxylic acid]
Cellular activity in H146 [1]: minimal activity

Compound: CCCn1c(C)c(C(=O)O)c(-c2cccc(N3CCN(c4ccc(NS(=O)(=O)c5ccc(N[C@H](CCN(C)C)CSc6ccccc6)c([N+](=O)[O-])c5)cc4)CC3)c2)c1-c1ccc(Cl)cc1 [Compound 29, (R)-5-(4-Chlorophenyl)-4-(3-(4-(4-(4-(4-(dimethylamino)-1-(phenylthio)butan-2-ylamino)-3-nitrophenylsulfonamido)phenyl)piperazin-1-yl)phenyl)-2-methyl-1-propyl-1H-pyrrole-3-carboxylic acid]
Times less potent than compound 5 in H146 cell growth inhibition [1]: > 5 times
Times less potent than compound 28 in H146 cell growth inhibition [1]: > 10 times

Compound: Cc1c(C(=O)O)c(-c2cccc(N3CCN(c4ccc(NS(=O)(=O)c5ccc(N[C@H](CCN(C)C)CSc6ccccc6)c([N+](=O)[O-])c5)cc4)CC3)c2)c(-c2ccc(Cl)cc2)n1C [Compound 4]
Ki (Bcl-2 [2]): < 1 nM
Ki (Bcl-xL): < 1 nM
Chemical stability [3]: excellent chemical stability

Compound: CN(C)CC[C@H](CSc1ccccc1)Nc1ccc(S(=O)(=O)Nc2ccc(N3CCN(c4cccc(-c5c(C(=O)O)c(C(F)(F)F)n(C)c5-c5ccc(Cl)cc5)c4)CC3)cc2)cc1[N+](=O)[O-] [Compound 16, (R)-5-(4-Chlorophenyl)-4-(3-(4-(4-(4-(4-(dimethylamino)-1-(phenylthio)butan-2-ylamino)-3-nitrophenylsulfonamido)phenyl)piperazin-1-yl)phenyl)-1-methyl-2-(trifluoromethyl)-1H-pyrrole-3-carboxylic acid]
Times less potent than compound 4 in H146 cell growth inhibition ([1]; versus 4): 8 times

Compound: Cc1c(C(=O)O)c(-c2cccc(N3CCN(c4ccc(NS(=O)(=O)c5ccc(N[C@H](CCN(C)C)CSc6ccccc6)c([N+](=O)[O-])c5)cc4)CC3)c2)c(-c2ccc(Cl)cc2)n1C(C)C [Compound 28]
Times more potent than compound 4 in H146 cell growth inhibition ([1]; versus 4): 20 times

Times less potent than compound 4 in binding to Bcl-2 (Bcl-2 [4]): 100 times
Compound: Cc1c(C(F)(F)F)c(-c2cccc(N3CCN(c4ccc(NS(=O)(=O)c5ccc(N[C@H](CCN(C)C)CSc6ccccc6)c([N+](=O)[O-])c5)cc4)CC3)c2)c(-c2ccc(Cl)cc2)n1C [Compound 14, (R)-N-(4-(4-(3-(2-(4-Chlorophenyl)-1,5-dimethyl-4-(trifluoromethyl)-1H-pyrrol-3-yl)phenyl)piperazin-1-yl)phenyl)-4-(4-(dimethylamino)-1-(phenylthio)butan-2-ylamino)-3-nitrobenzenesulfonamide]
Times less potent than compound 4 in H146 cell growth inhibition ([1]; versus 4): > 100 times

Compound: CN(C)CC[C@H](CSc1ccccc1)Nc1ccc(S(=O)(=O)Nc2ccc(N3CCN(c4cccc(-c5c(C(=O)NS(C)(=O)=O)ncn5-c5ccc(Cl)cc5)c4)CC3)cc2)cc1[N+](=O)[O-] [Compound 23, (R)-1-(4-Chlorophenyl)-5-(3-(4-(4-(4-(4-(dimethylamino)-1-(phenylthio)butan-2-ylamino)-3-nitrophenylsulfonamido)phenyl)piperazin-1-yl)phenyl)-N-(methylsulfonyl)-1H-imidazole-4-carboxamide]
Cellular activity in H146 [1]: minimal activity

Binding to Mcl-1 (Mcl-1): no appreciable binding
Compound: CCn1c(C)c(C(=O)NS(C)(=O)=O)c(-c2cccc(N3CCN(c4ccc(NS(=O)(=O)c5ccc(N[C@H](CCN(C)C)CSc6ccccc6)c([N+](=O)[O-])c5)cc4)CC3)c2)c1-c1ccc(Cl)cc1 [Compound 31, (R)-5-(4-Chlorophenyl)-4-(3-(4-(4-(4-(4-(dimethylamino)-1-(phenylthio)butan-2-ylamino)-3-nitrophenylsulfonamido)phenyl)piperazin-1-yl)phenyl)-1-ethyl-2-methyl-N-(methylsulfonyl)-1H-pyrrole-3-carboxamide]
Cleavage of PARP and caspase-3 in H146 tumor tissue (H146 xenograft tumors): robust cleavage of PARP and caspase-3
Antitumor activity ([5]; 15 mg/kg i.v.): strong antitumor activity
Tumor regression ([5]; 15 mg/kg i.v.): partial tumor regression

Times less potent than compound 4 in binding to Bcl-2 (Bcl-2 [4]): 100 times
Compound: Cc1c(Cl)c(-c2cccc(N3CCN(c4ccc(NS(=O)(=O)c5ccc(N[C@H](CCN(C)C)CSc6ccccc6)c([N+](=O)[O-])c5)cc4)CC3)c2)c(-c2ccc(Cl)cc2)n1C [Compound 13, (R)-N-(4-(4-(3-(4-Chloro-2-(4-chlorophenyl)-1,5-dimethyl-1H-pyrrol-3-yl)phenyl)piperazin-1-yl)phenyl)-4-(4-(dimethylamino)-1-(phenylthio)butan-2-ylamino)-3-nitrobenzenesulfonamide]
Times less potent than compound 4 in H146 cell growth inhibition ([1]; versus 4): > 100 times

IC50 ([6]; read-out: IC50, cancer cell growth inhibition): 1 to 2 nM
IC50 ([6]; read-out: IC50, cell growth inhibition): 1 to 2.3 nM
Weight loss ([5]; H146 xenograft efficacy study, 15 mg/kg i.v., during or after treatment): < 5%
Compound: Cc1c(C(=O)NS(C)(=O)=O)c(-c2cccc(N3CCN(c4ccc(NS(=O)(=O)c5ccc(N[C@H](CCN(C)C)CSc6ccccc6)c([N+](=O)[O-])c5)cc4)CC3)c2)c(-c2ccc(Cl)cc2)n1C(C)C [Compound 32, (R)-5-(4-Chlorophenyl)-4-(3-(4-(4-(4-(4-(dimethylamino)-1-(phenylthio)butan-2-ylamino)-3-nitrophenylsulfonamido)phenyl)piperazin-1-yl)phenyl)-1-isopropyl-2-methyl-N-(methylsulfonyl)-1H-pyrrole-3-carboxamide]
Binding to Mcl-1 (Mcl-1): no appreciable binding; also recorded: does not show any appreciable binding
Times more potent than compound 1 in cell growth inhibition ([6]; versus 1, each of H1963, H187, H1417, based on IC50): > 50 times
Times more potent than compound 2 in cell growth inhibition ([6]; versus 2, each of H1963, H187, H1417, based on IC50): > 10 times
Cleavage of PARP and caspase-3 in H146 tumor tissue (H146 xenograft tumors): robust cleavage of PARP and caspase-3
Antitumor activity ([5]; 15 mg/kg i.v.): strong antitumor activity
Tumor regression ([5]; 15 mg/kg i.v.): rapid, complete and durable tumor regression; also recorded: rapid, complete and persistent tumor regression
Mice with measurable tumors, of 8 treated ([5]; day 62, 18 days after end of treatment, 15 mg/kg i.v.): none
Average tumor size ([5]; day 117, 8 mice, 130 mm^3 at start of treatment (day 33)): 47 mm^3
Mice without measurable tumors ([5]; day 117, 74 days after end of treatment, 8 mice, 15 mg/kg i.v.): 50%

Times less potent than compound 4 in binding to Bcl-2 (Bcl-2 [4]): > 10 times
Compound: Cc1c(C#N)c(-c2cccc(N3CCN(c4ccc(NS(=O)(=O)c5ccc(N[C@H](CCN(C)C)CSc6ccccc6)c([N+](=O)[O-])c5)cc4)CC3)c2)c(-c2ccc(Cl)cc2)n1C [Compound 15, (R)-N-(4-(4-(3-(2-(4-Chlorophenyl)-4-cyano-1,5-dimethyl-1H-pyrrol-3-yl)phenyl)piperazin-1-yl)phenyl)-4-(4-(dimethylamino)-1-(phenylthio)butan-2-ylamino)-3-nitrobenzenesulfonamide]
Times less potent than compound 4 in H146 cell growth inhibition ([1]; versus 4): 8 times

Compound: CN(C)CC[C@H](CSc1ccccc1)Nc1ccc(S(=O)(=O)Nc2ccc(N3CCN(c4cccc(-c5c(C(=O)NS(C)(=O)=O)cnn5-c5ccc(Cl)cc5)c4)CC3)cc2)cc1[N+](=O)[O-] [Compound 24, (R)-1-(4-Chlorophenyl)-5-(3-(4-(4-(4-(4-(dimethylamino)-1-(phenylthio)butan-2-ylamino)-3-nitrophenylsulfonamido)phenyl)piperazin-1-yl)phenyl)-N-(methylsulfonyl)-1H-pyrazole-4-carboxamide]
Cellular activity in H146 [1]: minimal activity

Compound: CCCCn1c(C)c(C(=O)O)c(-c2cccc(N3CCN(c4ccc(NS(=O)(=O)c5ccc(N[C@H](CCN(C)C)CSc6ccccc6)c([N+](=O)[O-])c5)cc4)CC3)c2)c1-c1ccc(Cl)cc1 [Compound 30, (R)-1-Butyl-5-(4-chlorophenyl)-4-(3-(4-(4-(4-(4-(dimethylamino)-1-(phenylthio)butan-2-ylamino)-3-nitrophenylsulfonamido)phenyl)piperazin-1-yl)phenyl)-2-methyl-1H-pyrrole-3-carboxylic acid]
Times less potent than compound 5 in H146 cell growth inhibition [1]: > 5 times
Times less potent than compound 28 in H146 cell growth inhibition [1]: > 10 times

Compound: Cc1cc(-c2cccc(N3CCN(c4ccc(NS(=O)(=O)c5ccc(N[C@H](CCN(C)C)CSc6ccccc6)c([N+](=O)[O-])c5)cc4)CC3)c2)c(-c2ccc(Cl)cc2)n1C [Compound 7]
Inhibition of cell growth in H146 ([1]; at concentrations as high as 10 μM): completely inactive
